According to ChEMBL document CHEMBL4028917, “(+)-Methyl (1R,2S)-2-{[4-(4-Chlorophenyl)-4-hydroxypiperidin-1-yl]methyl}-1-phenylcyclopropanecarboxylate [(+)-MR200] Derivatives as Potent and Selective Sigma Receptor Ligands: Stereochemistry and Pharmacological Properties” (J Med Chem, 2018):
Values after ≈ are worked out from the molar mass of the structure shown. Active and inactive are the calls of the source. No cut-off for these calls is given here.

Legend:
[1] = target: Sigma non-opioid intracellular receptor 1 (Cavia porcellus, UniProt Q60492); assay: Displacement of [3H]-(+)-pentazocine from sigma1 receptor in guinea pig brain membrane after 150 mins by liquid scintillation counting method; type: cell membranes
Sigma non-opioid intracellular receptor 1, sequence (Q60492 whole entry): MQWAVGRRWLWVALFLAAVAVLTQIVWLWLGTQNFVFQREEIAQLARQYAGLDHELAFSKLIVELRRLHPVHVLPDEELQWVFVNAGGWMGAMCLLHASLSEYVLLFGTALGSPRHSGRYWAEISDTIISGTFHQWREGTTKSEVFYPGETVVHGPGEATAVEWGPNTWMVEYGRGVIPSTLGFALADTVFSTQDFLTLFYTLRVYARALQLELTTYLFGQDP

[2] = Displacement of [3H]-(+)-DTG from sigma2 receptor in guinea pig brain membrane after 120 mins by liquid scintillation counting method; type: cell membranes, Cavia porcellus
[3] = target: D(1A) dopamine receptor (Rattus norvegicus, UniProt P18901); assay: Binding affinity to dopamine D1 receptor in rat striatum by liquid scintillation counting method
D(1A) dopamine receptor, sequence (P18901 whole entry): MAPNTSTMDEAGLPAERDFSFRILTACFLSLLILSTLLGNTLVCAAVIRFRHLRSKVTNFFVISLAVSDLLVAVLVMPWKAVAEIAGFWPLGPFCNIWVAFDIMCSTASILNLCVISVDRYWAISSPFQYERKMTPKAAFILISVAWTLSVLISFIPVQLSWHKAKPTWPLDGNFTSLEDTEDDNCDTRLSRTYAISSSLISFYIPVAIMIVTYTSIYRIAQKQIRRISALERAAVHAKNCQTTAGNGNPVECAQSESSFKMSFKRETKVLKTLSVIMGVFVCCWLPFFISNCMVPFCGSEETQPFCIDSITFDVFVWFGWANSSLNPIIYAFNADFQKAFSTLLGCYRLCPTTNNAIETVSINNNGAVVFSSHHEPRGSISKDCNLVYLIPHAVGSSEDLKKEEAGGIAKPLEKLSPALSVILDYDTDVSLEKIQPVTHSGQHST

[4] = target: D(2) dopamine receptor (Rattus norvegicus, UniProt P61169); assay: Displacement of [3H]-spiperone from dopamine D2 receptor in rat strriatum after 15 mins by liquid scintillation counting method
D(2) dopamine receptor, sequence (P61169 whole entry): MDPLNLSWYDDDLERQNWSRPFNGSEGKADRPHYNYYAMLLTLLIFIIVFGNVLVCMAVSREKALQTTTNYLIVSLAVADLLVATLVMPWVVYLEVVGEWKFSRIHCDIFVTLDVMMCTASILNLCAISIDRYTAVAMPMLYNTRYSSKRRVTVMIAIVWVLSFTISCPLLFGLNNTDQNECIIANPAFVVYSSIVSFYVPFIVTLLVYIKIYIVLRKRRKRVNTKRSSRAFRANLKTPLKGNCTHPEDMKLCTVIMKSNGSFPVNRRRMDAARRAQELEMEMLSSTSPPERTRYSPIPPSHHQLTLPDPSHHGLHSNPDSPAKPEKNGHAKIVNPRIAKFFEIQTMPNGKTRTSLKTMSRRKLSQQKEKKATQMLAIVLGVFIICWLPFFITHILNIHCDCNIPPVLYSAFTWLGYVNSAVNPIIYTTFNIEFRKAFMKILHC

[5] = tested on: Mus musculus; assay: Antinociceptive activity in CD1 mouse model of mechanical nociception assessed as effect on struggle response latency at 4 mg/kg, sc administered 30 mins before behavioral evaluation by paw pressure test; type: functional, organism-based
Procedure, shortened: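 Female CD1 mice (25–30 g). Paw pressure test: a blunt cone applied 450 g to the dorsal hindpaw until a struggle response; latency (s) recorded. Each hindpaw was tested twice, alternately, at 1 min intervals. Morphine or HPMC vehicle was given s.c. 30 min before testing. Values are the mean ± SEM of both hindpaws from 6–8 animals; one-way ANOVA with Bonferroni test.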

[6] = tested on: Mus musculus; assay: Antinociceptive activity in CD1 mouse model of mechanical nociception assessed as effect on struggle response latency at 8 mg/kg, sc administered 30 mins before behavioral evaluation by paw pressure test; type: functional, organism-based
Procedure, shortened: (§1)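 Female CD1 mice (25–30 g) in the paw pressure test. A 450 g blunt cone was pressed on the dorsal hindpaw until a struggle response, and latency (s) was recorded. Each hindpaw was tested twice, alternately, 1 min apart. Morphine (4 mg/kg) or HPMC vehicle was given s.c. 30 min before testing. Test drugs were given s.c. in HPMC 5 min before morphine. Mean ± SEM, 6–8 animals; one-way ANOVA with Bonferroni.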

[7] = organism: Cavia porcellus; assay: Selectivity index, ratio of Ki for sigma2 receptor in guinea pig brain membrane […]; type: cell membranes
[8] = tested on: Mus musculus; assay: (§2) Antinociceptive activity in CD1 mouse model of mechanical nociception assessed as increase in morphine-induced struggle response latency at 16 to 32 mg/kg, sc administered 30 mins before behavioral evaluation by paw pressure test; type: functional, organism-based; procedure, shortened: as §1
[9] = tested on: Mus musculus; assay: Antinociceptive activity in sc dosed CD1 mouse model of mechanical nociception assessed as increase in morphine-induced struggle response latency administered 30 mins before behavioral evaluation by paw pressure test; type: functional, organism-based; procedure, shortened: as §1
[10] = tested on: Mus musculus; assay: Antinociceptive activity in CD1 mouse model of mechanical nociception assessed as effect on struggle response latency at 32 mg/kg, sc administered 30 mins before behavioral evaluation by paw pressure test; type: functional, organism-based; procedure, shortened: as §1
[11] = tested on: Mus musculus; assay: as §2, with “at” for “at 16 to”, “evaluation co-treated with 32 mg/kg, sc prototypical sigma1 receptor agonist PRE-084 administered 5 min before injection of morphine” for “evaluation”; type: functional, organism-based; procedure, shortened: as §1
[12] = tested on: Plasma; assay: Enzymatic stability of the compound in rat plasma assessed observed rate constant; type: ADME, cell-free
Procedure, shortened: (§3)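 Hydrolysis was followed at 37 °C in rat, mouse or human plasma. Half-life (h) and observed rate constant (h⁻¹) were derived; means ± SD of three experiments.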

[13] = Aqueous solubility of the compound; type: physicochemical
Procedure, shortened: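 Water solubility (mg/mL) was measured experimentally; mean ± SD of three experiments.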

[14] = Chemical stability of the compound at pH 1.3 assessed as half life; type: physicochemical; conditions: buffer
Procedure, shortened: (§4)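 Chemical stability was tested in vitro at 37 °C in aqueous buffer at pH 1.3 (non-enzymatic simulated gastric fluid) or pH 7.4. Half-life and k_obs were reported; means ± SD of three experiments.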

[15] = Chemical stability of the compound at pH 7.4 assessed as half life; type: physicochemical; conditions: buffer; procedure, shortened: as §4
[16] = Chemical stability at pH 1.3 assessed as observed rate constant; type: physicochemical; conditions: buffer; procedure, shortened: as §4
[17] = Chemical stability at pH 7.4 assessed as observed rate constant; type: physicochemical; conditions: buffer; procedure, shortened: as §4
[18] = Enzymatic stability of the compound in rat plasma assessed as half life; type: ADME, cell-free; procedure, shortened: as §3
[19] = Enzymatic stability of the compound in mouse plasma assessed as half life; type: ADME, cell-free; procedure, shortened: as §3
[20] = tested on: Plasma; assay: Enzymatic stability of the compound in mouse plasma assessed observed rate constant; type: ADME, cell-free; procedure, shortened: as §3
[21] = Enzymatic stability of the compound in human plasma assessed as half life; type: ADME, cell-free; procedure, shortened: as §3
[22] = tested on: Plasma; assay: Enzymatic stability of the compound in human plasma assessed observed rate constant; type: ADME, cell-free; procedure, shortened: as §3
[23] = target: D(3) dopamine receptor (Rattus norvegicus) (UniProt P19020); assay: Binding affinity to dopamine D3 receptor in rat olfactory tubercle by liquid scintillation counting method
D(3) dopamine receptor (Rattus norvegicus), sequence (P19020 whole entry): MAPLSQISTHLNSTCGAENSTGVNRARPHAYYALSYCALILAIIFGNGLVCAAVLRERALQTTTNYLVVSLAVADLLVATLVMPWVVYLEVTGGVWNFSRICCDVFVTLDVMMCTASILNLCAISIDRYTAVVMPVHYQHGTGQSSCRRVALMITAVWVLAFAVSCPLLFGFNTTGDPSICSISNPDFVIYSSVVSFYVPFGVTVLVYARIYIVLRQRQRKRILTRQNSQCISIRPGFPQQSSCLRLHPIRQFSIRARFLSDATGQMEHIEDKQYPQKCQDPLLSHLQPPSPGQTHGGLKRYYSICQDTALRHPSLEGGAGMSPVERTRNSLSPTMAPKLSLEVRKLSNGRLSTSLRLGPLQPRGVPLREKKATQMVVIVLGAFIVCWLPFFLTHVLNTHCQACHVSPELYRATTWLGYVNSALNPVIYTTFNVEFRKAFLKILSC

[24] = organism: Homo sapiens; assay: Binding affinity to dopamine D4.2 receptor (unknown origin) by liquid scintillation counting method
[25] = target: 5-hydroxytryptamine receptor 2A (Rattus norvegicus) (UniProt P14842); assay: Binding affinity to 5-HT2A receptor in rat cortex by liquid scintillation counting method
5-hydroxytryptamine receptor 2A (Rattus norvegicus), sequence (P14842 whole entry): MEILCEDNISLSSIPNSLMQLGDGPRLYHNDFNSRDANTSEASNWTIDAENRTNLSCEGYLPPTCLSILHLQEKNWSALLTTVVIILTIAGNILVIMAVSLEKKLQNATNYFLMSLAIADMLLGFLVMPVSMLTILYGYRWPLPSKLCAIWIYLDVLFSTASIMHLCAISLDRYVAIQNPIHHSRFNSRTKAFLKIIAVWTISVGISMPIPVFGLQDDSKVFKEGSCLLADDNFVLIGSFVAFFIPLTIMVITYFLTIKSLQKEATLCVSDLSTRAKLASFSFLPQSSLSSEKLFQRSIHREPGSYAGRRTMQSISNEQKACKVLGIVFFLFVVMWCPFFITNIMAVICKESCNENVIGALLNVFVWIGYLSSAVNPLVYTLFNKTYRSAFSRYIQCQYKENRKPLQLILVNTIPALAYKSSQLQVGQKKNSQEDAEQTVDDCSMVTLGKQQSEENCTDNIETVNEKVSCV

[26] = target: T1, 5-hydroxytryptamine receptor 3A (Rattus norvegicus) (UniProt P35563); assay: Binding affinity to 5-HT3 receptor in rat cortex by liquid scintillation counting method
T1 sequence (whole entry): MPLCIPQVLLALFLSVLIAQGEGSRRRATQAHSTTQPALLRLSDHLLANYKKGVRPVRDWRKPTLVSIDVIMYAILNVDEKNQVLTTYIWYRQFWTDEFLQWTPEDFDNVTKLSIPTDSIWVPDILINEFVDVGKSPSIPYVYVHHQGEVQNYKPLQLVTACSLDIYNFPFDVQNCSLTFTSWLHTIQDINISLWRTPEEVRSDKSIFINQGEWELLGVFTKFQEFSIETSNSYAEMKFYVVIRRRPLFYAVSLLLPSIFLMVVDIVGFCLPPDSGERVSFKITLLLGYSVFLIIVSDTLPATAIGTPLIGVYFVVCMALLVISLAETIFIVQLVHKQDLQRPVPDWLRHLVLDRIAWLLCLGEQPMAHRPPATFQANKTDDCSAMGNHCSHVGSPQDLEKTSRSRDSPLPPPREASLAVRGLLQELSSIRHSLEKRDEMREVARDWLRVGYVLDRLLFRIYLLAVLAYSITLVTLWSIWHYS

[27] = target: Adrenergic receptor alpha-1 (Rattus norvegicus) (UniProt P15823+P23944+P43140); assay: Binding affinity to adrenergic alpha1 receptor in rat cortex by liquid scintillation counting method
[28] = tested on: Mus musculus; assay: Reversal of 8 mg/kg, sc BD-1063-induced potentiation of morphine-induced antinociceptive activity in CD1 mouse model of mechanical nociception by measuring struggle response latency at 32 mg/kg, sc administered 30 mins before behavioral evaluation by paw pressure test; type: functional, organism-based; procedure, shortened: as §1
[29] = tested on: Mus musculus; assay: Antinociceptive activity in CD1 mouse model of mechanical nociception assessed as effect on struggle response latency at 16 to 32 mg/kg, sc administered 30 mins before behavioral evaluation by paw pressure test; type: functional, organism-based; procedure, shortened: as §1
[30] = tested on: Mus musculus; assay: Antinociceptive activity in CD1 mouse model of mechanical nociception assessed as increase in morphine-induced struggle response latency at 12 to 16 mg/kg, sc administered 30 mins before behavioral evaluation by paw pressure test; type: functional, organism-based; procedure, shortened: as §1

Compound	Ki [1] [nM]	Ki [2] [nM]	Ratio Ki [7]	also measured
COC(=O)C1(c2ccccc2)CC1CN1CCC(O)(c2ccc(Cl)cc2)CC1 (racemic)	14.6	61.1		Ki [3]: > 10000 nM; Ki [4]: 5200 nM
CN1CC[C@]23c4c5ccc(O)c4O[C@H]2[C@@H](O)C=C[C@H]3[C@H]1C5				Activity [5]: inactive
CN1CCN(CCc2ccc(Cl)c(Cl)c2)CC1				Activity [6]: Active
COC(=O)C1(c2ccccc2)CC1CN1CCC(O)(c2ccc(Cl)cc2)CC1 (single isomer, unassigned; (+)) [listing 1 of 2 here]			14.5	
CC(C)OC(=O)[C@]1(c2ccccc2)C[C@H]1CN1CCC(O)(c2ccc(Cl)cc2)CC1	43	214	5	Activity [8]: Active; Activity [9]: Dose-dependent effect; Activity [10]: inactive; Activity [11]: inactive
CCCOC(=O)[C@]1(c2ccccc2)C[C@@H]1CN1CCC(O)(c2ccc(Cl)cc2)CC1	14	146	10.4	
CCOC(=O)[C@]1(c2ccccc2)C[C@H]1CN1CCC(O)(c2ccc(Cl)cc2)CC1	45	107	2.4	
COC(=O)[C@]1(c2ccccc2)C[C@H]1CN1CCC(O)(c2ccc(Cl)cc2)CC1	11	40	3.6	Ki [3]: > 10000 nM; Ki [4]: 5620 nM
CCCN1CCC=C(c2cc(-c3ccc(C)cc3)no2)C1	4.3			
CCCOC(=O)[C@@]1(c2ccccc2)C[C@@H]1CN1CCC(O)(c2ccc(Cl)cc2)CC1	13	171	13.2	
CC(C)OC(=O)[C@@]1(c2ccccc2)C[C@@H]1CN1CCC(O)(c2ccc(Cl)cc2)CC1	7	1840	> 250	K [12]: 3.26 h⁻¹; solubility [13]: 3100 µg/mL (≈ 7.24 mM); half-life [14]: 83.6 h; half-life [15]: 91 h; K [16]: 0.009 h⁻¹; K [17]: 0.009 h⁻¹; half-life [18]: 0.38 h; half-life [19]: 1.14 h; K [20]: 0.51 h⁻¹; half-life [21]: 65.2 h; K [22]: 0.01 h⁻¹; Activity [8]: inactive; Activity [23]: inactive; Activity [24]: inactive; Activity [25]: inactive; Activity [26]: inactive; Activity [27]: inactive; Activity [28]: Active
CCCOC(=O)[C@@]1(c2ccccc2)C[C@H]1CN1CCC(O)(c2ccc(Cl)cc2)CC1	33	290	8.8	
COC(=O)[C@@]1(c2ccccc2)C[C@@H]1CN1CCC(O)(c2ccc(Cl)cc2)CC1	129	142	1.1	Ki [3]: > 10000 nM; Ki [4]: 4970 nM
CCOC(=O)[C@@]1(c2ccccc2)C[C@@H]1CN1CCC(O)(c2ccc(Cl)cc2)CC1	52	1300	25	
COC(=O)C1(c2ccccc2)CC1CN1CCC(O)(c2ccc(Cl)cc2)CC1 (single isomer, unassigned; (-))	5.6	23.4		Ki [3]: > 10000 nM; Ki [4]: 378 nM
CC(C)OC(=O)[C@]1(c2ccccc2)C[C@@H]1CN1CCC(O)(c2ccc(Cl)cc2)CC1	20	209	10.5	Activity [11]: inactive; Activity [29]: inactive
CCCOC(=O)[C@]1(c2ccccc2)C[C@H]1CN1CCC(O)(c2ccc(Cl)cc2)CC1	12	73	6.1	
O=C(O)[C@@]1(c2ccccc2)C[C@@H]1CN1CCC(O)(c2ccc(Cl)cc2)CC1	445	650	1.5	
CCOC(=O)[C@]1(c2ccccc2)C[C@@H]1CN1CCC(O)(c2ccc(Cl)cc2)CC1	1.35	57	42.2	
COC(=O)C1(c2ccccc2)CC1CN1CCC(O)(c2ccc(Cl)cc2)CC1 (single isomer, unassigned; (+)) [listing 2 of 2 here]	1.51	21.9		Ki [3]: > 10000 nM; Ki [4]: 3230 nM
O=C(CCCN1CCC(O)(c2ccc(Cl)cc2)CC1)c1ccc(F)cc1 [HALOPERIDOL]		16		
CC(C)OC(=O)[C@@]1(c2ccccc2)C[C@H]1CN1CCC(O)(c2ccc(Cl)cc2)CC1	67	1640	24.4	Activity [8]: Active; Activity [30]: Active; Activity [11]: inactive; Activity [29]: inactive
CCOC(=O)[C@@]1(c2ccccc2)C[C@H]1CN1CCC(O)(c2ccc(Cl)cc2)CC1	45	918	20.4	
